These results are taken from ChEMBL document CHEMBL4118145, “Structure-activity relationship investigation of Phe-Arg mimetic region of human glutaminyl cyclase inhibitors” (Bioorg Med Chem, 2018).

Data set [1] deals with HT-22. In words: Cytotoxicity against mouse HT22 cells assessed as decrease in cell viability at 10 uM by MTT assay relative to control. Conditions: ht-22, 10 µM. In kind it is cell-based. In outline: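 HT-22 immortalized hippocampal neuronal cells incubated with compound at 10 μM; viability read by MTT assay and expressed as % of control.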
Data set [2] addresses hERG (KCNH2) (Homo sapiens, UniProt Q12809). The data set can be described thus: Inhibition of human ERG at 10 uM relative to control. The method, boiled down: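 hERG channel blocking tested at 10 μM, reported as % inhibition.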
For data set [3], the system named is Mus musculus. In words: In vivo inhibition of glutaminyl cyclase in ICR mouse brain extract assessed as decrease in levels of human pyroglutamyl-beta-amyloid (1 to 40) containing N-terminal pyroglutamte at position 3 at 25 mg/kg, icv measured next day by sandwich ELISA relative to control. In kind it is functional. The settings on record: central. The method, boiled down:
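Male ICR mice (25 g, n = 4) received icv injection of human Aβ3-40 (5 μL of 1 μg/μL in PBS, 5 µg) into deep cortical/hippocampal tissue via stereotaxic frame, then compound at 25 mg/kg icv. Brain extracts taken next day; Aβ N3pE-40 quantified by sandwich ELISA, expressed as % inhibition versus vehicle control.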

Chain of hERG (KCNH2) (Q12809 whole entry): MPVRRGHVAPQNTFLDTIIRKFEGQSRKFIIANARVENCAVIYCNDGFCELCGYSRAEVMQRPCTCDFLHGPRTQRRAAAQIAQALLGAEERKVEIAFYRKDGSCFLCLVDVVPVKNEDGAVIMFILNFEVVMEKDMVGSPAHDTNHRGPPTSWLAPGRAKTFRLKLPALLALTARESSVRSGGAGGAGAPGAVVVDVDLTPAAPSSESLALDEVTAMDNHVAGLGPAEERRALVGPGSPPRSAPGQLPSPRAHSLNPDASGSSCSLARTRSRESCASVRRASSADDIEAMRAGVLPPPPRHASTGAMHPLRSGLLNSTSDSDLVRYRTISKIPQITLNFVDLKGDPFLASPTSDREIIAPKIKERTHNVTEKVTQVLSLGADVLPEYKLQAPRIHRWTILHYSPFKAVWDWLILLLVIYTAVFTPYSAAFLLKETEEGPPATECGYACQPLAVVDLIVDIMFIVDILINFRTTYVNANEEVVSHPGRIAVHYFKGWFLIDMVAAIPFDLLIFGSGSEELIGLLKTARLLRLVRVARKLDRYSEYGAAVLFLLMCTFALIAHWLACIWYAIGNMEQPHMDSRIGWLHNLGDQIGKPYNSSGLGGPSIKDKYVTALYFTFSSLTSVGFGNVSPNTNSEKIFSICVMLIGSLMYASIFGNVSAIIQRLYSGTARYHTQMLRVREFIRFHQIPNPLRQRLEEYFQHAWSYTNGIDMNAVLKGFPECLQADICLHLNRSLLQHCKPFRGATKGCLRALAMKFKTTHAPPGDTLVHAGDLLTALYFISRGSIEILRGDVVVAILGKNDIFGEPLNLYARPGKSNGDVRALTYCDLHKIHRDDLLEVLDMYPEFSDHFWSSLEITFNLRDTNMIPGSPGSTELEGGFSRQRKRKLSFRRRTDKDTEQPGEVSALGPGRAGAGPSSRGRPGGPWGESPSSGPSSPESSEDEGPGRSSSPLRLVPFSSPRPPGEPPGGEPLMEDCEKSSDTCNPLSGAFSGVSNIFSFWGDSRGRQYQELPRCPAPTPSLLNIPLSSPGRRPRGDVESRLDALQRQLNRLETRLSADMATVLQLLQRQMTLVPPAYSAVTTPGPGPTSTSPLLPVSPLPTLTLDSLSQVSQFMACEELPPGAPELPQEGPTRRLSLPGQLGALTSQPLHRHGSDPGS

For the compound `COc1ccc(NC(=S)NCCCn2cncc2C)cc1OCCN`, the Activity in data set [1] was determined as 100%. Further, the inhibition at 10 µM in data set [2] is 15.3%. In addition, in data set [3], the inhibition in vivo at 25 mg/kg stood at 35.3%.
In the case of `Cc1cncn1CCCNC(=S)Nc1ccc(/C=C/C(=O)N2CCN(CCN)CC2)cc1`, the Activity in data set [1] is reported as 100%. At 10 µM the inhibition in data set [2] was 7.2%. The inhibition in vivo at 25 mg/kg in data set [3] came to 22.9%.
As to `COc1ccc(NC(=S)NCCCn2cncc2C)cc1OCCCCN`, in data set [1], the Activity was determined as 100%. In addition, the inhibition at 10 µM in data set [2] was found to be 2.8%. Also, the inhibition in vivo at 25 mg/kg in data set [3] came to 36.6%.
As to `COc1ccc(NC(=S)NCCCn2cncc2C)cc1OCCCC1CCNCC1`, the Activity in data set [1] is recorded as 100%. In addition, 10 µM produced 25.6% inhibition in data set [2]. For the same compound, the inhibition in vivo at 25 mg/kg in data set [3] amounted to 5.5%.
Turning to `COc1ccc(NC(=S)NCCCn2cncc2C)cc1OCCCN`, the Activity in data set [1] turned out to be 100%. In data set [2], this compound came in with an inhibition at 10 µM of 8.8%. Further, the inhibition in vivo at 25 mg/kg in data set [3] is 12.8%.
`COc1ccc(NC(=S)NCCCn2cncc2C)cc1OCCCCC1CCNCC1`: in data set [1], the Activity is 100%. Also, the inhibition at 10 µM in data set [2] worked out at 35.1%. For the same compound, the inhibition in vivo at 25 mg/kg in data set [3] worked out at 14.4%.
On to `COc1ccc(NC(=S)NCCCn2cncc2C)cc1OCCC1CCNCC1`, for which the Activity in data set [1] came out at 100%. In data set [2], this compound displayed an inhibition at 10 µM of 14.9%. Also, the inhibition in vivo at 25 mg/kg in data set [3] came out at 1.8%.
For `Cc1cncn1CCCNC(=S)Nc1ccc(OCC(=O)NC2CCN(CCN)CC2)cc1`, in data set [1], the Activity came to 100%. The same compound had an inhibition at 10 µM in data set [2] of 19.9%.
